Experimental data reported in article PMC6714607 (ACS Omega, 2019).

Columns and labels:
Type in all cases: cell-based
U87MG cells = assay: FACS analysis of FITC-labeled PNA conjugate uptake; settings: 0.5 μM, 2 h
How it was run: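 U87MG cells were seeded at 2.0×10^5 per well and left to adhere overnight. They were given 0.5 μM FITC-labelled conjugate in DMEM with 10% FCS for 2 h at 37 °C, either alone, with 10 mM NaN3 plus 10 mM 2-deoxy-D-glucose, or held at 4 °C. Cells were PBS-washed, trypsinised, pelleted, resuspended in cold PBS and filtered. Flow cytometry used 488 nm excitation, gated on untreated cells, and gave the % FITC-positive cells. Each condition was run in two repeats.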

U87MG glioblastoma cells [1] = assay: Confocal colocalization with Lyso-Tracker Red and Hoechst; settings: 0.5 μM, 3 h, 37 °C, Lyso-Tracker Red and Hoechst staining
How it was run: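 U87MG cells were plated 12 h beforehand on glass chamber slides and grown to 70–80% confluence. They were given 0.5 μM FITC-labelled conjugate in fresh complete medium for 3 h at 37 °C under 5% CO2, then washed twice with PBS. Staining was 50 nM LysoTracker Red for 20–30 min at 37 °C, PBS washes, then 0.01 mM Hoechst for 15 min. Cells were fixed in 4% formaldehyde and imaged by confocal laser scanning microscopy.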

miR-155 = miR-155 expression by quantitative RT-PCR after PNA conjugate treatment; settings: U87MG cells, 0.5 μM PNA conjugate, 24 h, 37 °C, qRT-PCR in triplicates
How it was run: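 U87MG cells were treated with 0.5 μM conjugate or its scrambled-sequence control for 24 h at 37 °C. Total microRNA was isolated, and cDNA was synthesised from 1 μg RNA. miR-155 was quantified by SYBR Green real-time PCR with miR-155-specific primers, in triplicate.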

U87MG glioblastoma cells [2] = assay: XTT cell viability assay, U87MG; settings: 1 μM, 72 h, 37 °C, triplicates in 96-well plates
How it was run: (§1)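 Cells were grown in DMEM with 10% FCS and penicillin/streptomycin, then seeded at 3×10^3 per well in 96-well plates. After 24 h attachment, the medium was replaced and conjugate or its scrambled-sequence control was added. Plates were incubated 72 h at 37 °C in humidified 5% CO2, and proliferation was read by XTT assay per the kit instructions.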

[3] = test system: THESCs uterus (immortalized fibroblast) cells; assay: XTT cell viability assay, THESCs uterus; settings: 1 μM, 72 h, 37 °C, triplicates in 96-well plates
How it was run: as §1

[4] = test system: normal uterus human fibroblast cells produced from a patient (Nf08 uterus); assay: XTT cell viability assay, Nf08 uterus; settings: 1 μM, 72 h, 37 °C, triplicates in 96-well plates, Figure S9
How it was run: as §1

U87MG glioblastoma cells [5] = assay: Colony formation; settings: 1.0 μM for 24 h, colonies counted after 2 weeks, triplicates
How it was run: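 U87MG cells in DMEM with 10% FCS were treated for 24 h with 1.0 μM conjugate or its scrambled-sequence control. Cells were then seeded at 1000 and 500 per well in triplicate six-well plates. After 14 days, colonies were fixed with 2.5% glutaraldehyde for 10 min, stained with 1% methylene blue and counted. Colony numbers were taken from the triplicate plates.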

With “FITC-Ahx-5′-ACCCCTATCACAATTAGCATTAA-3′-dK4 [dK4–PNA–FITC]” the “cellular uptake, change in FITC fluorescence by FACS” value (U87MG cells; 37 °C, complete medium, flow cytometry 488 nm) was “almost no change in fluorescence” and the “cellular uptake by confocal microscopy of stained, fixed cells” value (U87MG glioblastoma cells [1]) was “negligible uptake”.

For “5′-ACCCCTATCACAATTAGCATTAA-3′-C9 (head to tail) [C9–PNA]”, the “decrease in miR-155 in comparison to the scrambled control” value (miR-155) was “over 80%”, the “reduction in cell viability in comparison to the C9–PNA-Scr control” value (U87MG glioblastoma cells [2]) was over 80% and the “effect on viability of THESCs uterus cells” value [3] was “negligible effects”. The “effect on viability of Nf08 uterus normal human fibroblast cells” value [4] was “negligible effects” and the colony formation (U87MG glioblastoma cells [5]) was “substantial decrease in colony formation”.

With “5′-ACCCAATCGTCAGATTCCATATA-3′-C9 (head to tail) [C9–PNA-Scr]” the “effect on viability of THESCs uterus cells” value [3] was “negligible effects” and the “effect on viability of Nf08 uterus normal human fibroblast cells” value [4] was “negligible effects”.

“FITC-Ahx-5′-ACCCCTATCACAATTAGCATTAA-3′-C9 (head to tail) [C9–PNA–FITC]” was tested, and the “cellular uptake at 4 °C (ATP depletion) by FACS” value (U87MG cells; 4 °C, versus control at 37 °C, two repeats) was “clear decrease in cellular uptake”, the “cellular uptake with 10 mM NaN3/10 mM 2-deoxy-D-glucose by FACS” value (U87MG cells; 37 °C, versus control without inhibitors, two repeats) was “clear decrease in cellular uptake” and the “cellular localization of FITC-labeled PNA” value (U87MG glioblastoma cells [1]) was “predominantly found in lysosomes and, to a lesser extent, in nuclei”. The “cellular uptake by confocal microscopy of stained, fixed cells” value (U87MG glioblastoma cells [1]) was “strong punctate green signals”.
